According to ChEMBL document CHEMBL3091430, “Design and evaluation of xanthine based adenosine receptor antagonists: potential hypoxia targeted immunotherapies” (Bioorg Med Chem, 2013):
The source made the active and inactive calls. The calls are words filed in the database; no cut-off is given here.

Columns and labels:
[1] = Photostability of the compound assessed as compound remaining after 2 weeks by HPLC analysis; format: physicochemical; conditions: 336 h
[2] = Octanol-water partition coefficient, log P of the compound by HPLC analysis; format: physicochemical
[3] = Partition coefficient, log K of the compound; format: physicochemical; conditions: octanol/water
[4] = test system: Lymphocyte; assay: Induction of mAB-CD3-mediated IFN-gamma production in CGS-21680-treated C57/BL6 mouse lymphocytes at 0.5 uM after 24 hrs by ELISA; format: functional, cell-based
In short: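 C57/BL6 mouse splenic lymphocytes activated with 0.1 μg/mL anti-CD3 mAb, then immediately given 1, 10 or 100 nM CGS 21680 with or without antagonist at 0.5 μM. Supernatant IFN-gamma measured after 24 h by sandwich ELISA (paired mAb with standard), in pg/mL; triplicates, mean ± SEM.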

[5] = biological target: Adenosine receptor A2a (Mus musculus) (UniProt Q60613); assay: Antagonist activity at adenosine A2A receptor in C57/BL6 mouse lymphocytes assessed as inhibition of CGS-21680-mediated cAMP accumulation after 15 mins by ELISA; format: functional, cell-based
In short: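 Splenic lymphocytes from C57/BL6 mice stimulated with 1 μM CGS 21680 (A2AR agonist), with or without antagonist over 0.1–10 μM; 15 min at 37 °C, stopped with 1 N HCl. Intracellular cAMP quantified by ELISA, expressed as pmol/million cells; triplicate samples, mean ± SEM.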

[6] = Half life in rat; format: ADME, organism-based; conditions: in vivo
[7] = Photostability of the compound assessed as compound remaining measured within 24 hrs by HPLC analysis; format: physicochemical; conditions: read-out: Stability
[8] = Photostability of the compound assessed as compound remaining measured within 7 days by HPLC analysis; format: physicochemical; conditions: read-out: Stability
[9] = Half life in mouse at 20 mg/kg, ip by HPLC analysis; format: ADME, organism-based; design: dose 20 mg/kg, route intraperitoneal; conditions: in vivo

Chain of Adenosine receptor A2a (Mus musculus) (Q60613 whole entry): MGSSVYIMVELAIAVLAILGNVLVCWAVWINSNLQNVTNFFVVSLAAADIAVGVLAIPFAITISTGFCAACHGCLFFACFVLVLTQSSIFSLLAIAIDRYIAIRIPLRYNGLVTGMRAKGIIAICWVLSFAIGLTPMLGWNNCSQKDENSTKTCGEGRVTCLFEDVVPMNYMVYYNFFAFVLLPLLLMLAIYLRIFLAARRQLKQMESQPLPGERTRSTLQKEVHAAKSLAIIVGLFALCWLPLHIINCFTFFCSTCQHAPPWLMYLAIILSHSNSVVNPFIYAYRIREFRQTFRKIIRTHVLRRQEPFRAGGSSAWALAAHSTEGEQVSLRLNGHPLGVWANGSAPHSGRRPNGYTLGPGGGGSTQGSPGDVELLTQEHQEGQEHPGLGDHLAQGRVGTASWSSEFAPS

logP [2] | log K [3] | SMILES | Activity [4] | further results
2.8 | 0.145 | CCn1c(=O)c2c(nc(/C=C/c3ccc(C(=O)OCCOCCOCCOCCOCCOCCOCCOCCOC)c(OC)c3)n2C)n(CC)c1=O | Active | Stability [1]: Stable
– | – | CCn1c(=O)c2c(nc(/C=C/c3ccc(C(=O)OC)c(OC)c3)n2C)n(CC)c1=O | – | inhibition [5]: Active
2.98 | 0.162 | CCn1c(=O)c2c(nc(/C=C/c3ccc(OC)c(OC)c3)n2C)n(CC)c1=O [ISTRADEFYLLINE] | Active | half-life [6]: 2 h; remaining at 24 h [7]: 10%; remaining at 168 h [8]: > 50%
– | – | Nc1nc(NCCc2ccc(O)cc2)nc2nc(-c3ccco3)nn12 [ZM-241385] | – | half-life [9]: < 1 h
